From PubChem BioAssay
Records with an inconclusive call do not appear.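 Rule for the calls, unless noted: active = growth inhibition above 25% in both replicates, a cutoff set 3 SD above the mean; inconclusive = above 25% in only one replicate; inactive = the rest.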

How the values were obtained:
[1] = S. cerevisiae growth inhibition in permissive medium (OD615), pilot counter-assay for S. cerevisiae lifespan shortening project, permissive growth control (AID 705); details: OD615, 24 h, at 10 µM, stronger effect = higher value
Outline: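 Timing: 24 h exposure, 30 °C / Material: Saccharomyces cerevisiae strain carrying genetically modified DeaD replicative-lifespan system / Signal: OD at 615 nm / Compound: 10 µM single dose, 0.25% DMSO / Medium: SC raffinose/galactose permissive medium / Evaluation: reduction in yeast growth (OD615)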

[2] = S. cerevisiae growth inhibition in restrictive medium, OD615, pilot screen, restrictive growth control, yeast lifespan reduction project (AID 706;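 active = growth inhibition above a set limit, 3 SD over mean compound inhibition, in both replicates, cut at about 43% in these data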;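 note: modified DeaD lifespan yeast strain shifted to restrictive glucose medium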); details: OD615, 48 h, at 10 µM, stronger effect = higher value
Outline: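 System: Engineered S. cerevisiae DeaD strain | Detection: OD615 | Buffer or medium: CSMM-D glucose medium | Doses: 10 µM compound, 0.25% DMSO | Timing: 4 h pre-growth plus 48 h compound exposure, 30 °C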

[3] = doxorubicin toxicity protection in MRP-1 cells – H69AR cells, CellTiter-Glo, duplicate, MRP-1 activator project, pilot screen (AID 807;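 active = viability increase at or above a cutoff of the median across tested compounds plus 3 SD, cut at about 8.5% in these data, passing the limit was not always enough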;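 note: compound pretreatment 18-22 h then 72 h combined with doxorubicin; 0% = doxorubicin alone and 100% = vehicle without doxorubicin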); details: H69AR viability with doxorubicin, CellTiter-Glo luminescence; at 10 µM; stronger effect = higher value
[4] = viability of HCT116 without oncogenic beta-catenin – human colon tumor cells, pilot screen (AID 823;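 active = cell viability at or below a set limit in both duplicate runs, the limit being the all-compound median minus 4 SD, cut at about 23% in these data, passing the limit was not always enough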;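 note: 0% = wells killed by 20 µM Hyamine and 100% = untreated DMSO cell wells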); details: HCT116 beta-catenin knockout viability, CellTiter-Glo, 60 h; at 10 µM; stronger effect = lower value
[5] = viability of PTEN-null HCT116 cells – cell-based, HCT116 clonal line, CellTiter-Glo, pilot screen (AID 824;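 active = viability at or below 27.92% in each of two runs, the all-compound median minus 4 SD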;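 note: 0% = 20 µM Hyamine control and 100% = vehicle cell control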); details: HCT116 PTEN-deleted viability, 60 h, at 10 µM, stronger effect = lower value
[6] = RAM pathway blockade in budding yeast – dse1pr::URA3 reporter, 5-FOA selection, pilot screen (AID 869;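 active = inhibition over a set limit, the all-compound mean plus 3 SD, in both replicate runs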;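 note: 0% = DMSO wells with no growth and 100% = 10 µM 1-NA-PP1 with full growth; RAM network block rescues cells from 5-FOA so hits raise OD615 growth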); details: S. cerevisiae dse1pr::URA3 5-FOA growth, OD615, 2 d; at 10 µM; stronger effect = higher value; strain carries analog-sensitive mutant Cbk1 kinase
[7] = RAM signaling pathway blockade in yeast – S. cerevisiae, Pdr1DBD-CYC8 efflux-inhibited sensitized strain, primary screen (AID 1298;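 active = RAM network inhibition above 8.4% in each of two replicates, 3 SD over the compound average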;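 note: 0% = DMSO untreated cells without growth and 100% = 10 µM 1-NA-PP1 full growth; higher means more yeast growth rescued from 5-FOA killing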); details: S. cerevisiae cbk1-as DSE1-URA3 strain, 5-FOA growth OD615, 2 d; at 50 µM; stronger effect = higher value

Cn1c(NC(=O)c2cc(Br)ccc2Cl)cc(=O)n(C)c1=O
inactive: growth inhibition [1] 5.54% | growth inhibition [2] -8.75% | viability increase [3] -3.46% | viability [4] 96.8% | viability [5] 90.7% | inhibition [6] 1.64% | RAM network inhibition [7] 1.23%

O=C(NC1CCCCC1)N1CCC(n2c(=O)[nH]c3ccccc32)CC1
inactive: growth inhibition [1] -8.88% | growth inhibition [2] -10.8% | viability increase [3] 1.07% | viability [4] 91.1% | viability [5] 89.6% | inhibition [6] 2.25% | RAM network inhibition [7] 5.7%

O=C(c1cc(C2CC2)on1)N1CCOCC1
inactive: growth inhibition [1] -4.11% | growth inhibition [2] -0.575% | viability increase [3] 0.15% | viability [4] 96% | viability [5] 98.7% | inhibition [6] 1.57% | RAM network inhibition [7] 2.93%

COc1cc2c(cc1OC)C(C(=O)NC1CC1)C1c3ccccc3CCN1C2=O (stereo unspecified)
inactive: growth inhibition [1] -17.8% | growth inhibition [2] -13.4% | viability increase [3] -1.28% | viability [4] 95.8% | viability [5] 97.3% | inhibition [6] 0.58% | RAM network inhibition [7] 0.1%

Cc1ccc2c(CC(=O)O)coc2c1C
inactive: growth inhibition [1] 3.31% | growth inhibition [2] 33.3% | viability increase [3] -2.01% | viability [4] 88% | viability [5] 89.5% | inhibition [6] -0.555% | RAM network inhibition [7] -1.19%

O=C1CC(c2ccccc2)CC(O)=C1C=NCCN1CCNCC1 (stereo unspecified)
inactive: growth inhibition [1] -21.5% | growth inhibition [2] -14.2% | viability increase [3] 1.22% | viability [4] 99.2% | viability [5] 98.1% | inhibition [6] -0.42% | RAM network inhibition [7] -1.05%

Cc1nc(Nc2nc3ccccc3o2)nc2c1CCC2
inactive: growth inhibition [1] 9.76% | growth inhibition [2] 16.7% | viability increase [3] -1.82% | viability [4] 77.7% | viability [5] 76% | inhibition [6] 0.225% | RAM network inhibition [7] -0.26%

CC(=O)Nc1ccc(S(=O)(=O)NCCSCc2ccco2)cc1
inactive: growth inhibition [1] -4.83% | growth inhibition [2] 16.6% | viability increase [3] -4.43% | viability [4] 82.2% | viability [5] 86% | inhibition [6] 2.15% | RAM network inhibition [7] 2.29%

Cc1ccccc1C(=O)Nc1ccccc1
inactive: growth inhibition [1] -0.285% | growth inhibition [2] -2.05% | viability increase [3] -0.99% | viability [4] 96.1% | viability [5] 85.4% | inhibition [6] 0.28% | RAM network inhibition [7] 0.56%

CCOc1ccccc1NC(=O)N1CCCC1C(=O)Nc1ccc(-n2cnnn2)c(C)c1 (stereo unspecified)
inactive: growth inhibition [1] -11.3% | growth inhibition [2] -16.2% | viability increase [3] 0.16% | viability [4] 102% | viability [5] 97.9% | inhibition [6] 1.86% | RAM network inhibition [7] 2.1%

Cc1nnc(NC(=O)CCCCCN2C(=O)C3C4C=CC(C4)C3C2=O)s1 (stereo unspecified)
inactive: growth inhibition [1] -10.6% | growth inhibition [2] -1.29% | viability increase [3] 1.66% | viability [4] 96.7% | viability [5] 102% | inhibition [6] -0.595% | RAM network inhibition [7] 3.05%

COc1ccc(OCC(=O)NC2CC(C)(C)NC(C)(C)C2)cc1
inactive: growth inhibition [1] 4.15% | growth inhibition [2] 2.14% | viability increase [3] 1.31% | viability [4] 103% | viability [5] 105% | inhibition [6] -0.405% | RAM network inhibition [7] 3.43%

Cc1cccc(OCCCCCNCCO)c1
inactive: growth inhibition [1] -16% | growth inhibition [2] -8.45% | viability increase [3] -0.72% | viability [4] 98.6% | viability [5] 94.6% | inhibition [6] 1.7% | RAM network inhibition [7] 0.57%

COc1ccc(C2C(C#N)=C(N)Oc3n[nH]c(C)c32)cc1Cn1nnc2ccccc21 (stereo unspecified)
inactive: growth inhibition [1] 2.33% | growth inhibition [2] -0.6% | viability increase [3] -5.95% | viability [4] 75.7% | viability [5] 77.9% | inhibition [6] 1.26% | RAM network inhibition [7] 7.2%

COc1cccc(NC(=O)Nc2nnc(N3CCCCC3C)s2)c1 (stereo unspecified)
inactive: growth inhibition [1] -2.52% | growth inhibition [2] -11.5% | viability increase [3] -4.53% | viability [4] 88.8% | viability [5] 97.8% | inhibition [6] 1.83% | RAM network inhibition [7] 4.22%

CC(=O)N1CCc2cc(C(=O)CN3CCN(c4ccccc4F)CC3)ccc21
inactive: growth inhibition [1] -7.16% | growth inhibition [2] -7.33% | viability increase [3] -3.19% | viability [4] 93.7% | viability [5] 88% | inhibition [6] 2.17% | RAM network inhibition [7] 2.34%

COc1ccc(-c2noc(Cc3ccccc3OC)n2)cc1
inactive: growth inhibition [1] -15.1% | growth inhibition [2] -10.5% | viability increase [3] 1.93% | viability [4] 94% | viability [5] 83.7% | inhibition [6] 1.83% | RAM network inhibition [7] 1.94%

Cc1onc(-c2ccccc2)c1C(=O)NC(C)C
inactive: growth inhibition [1] -11.8% | growth inhibition [2] -8.11% | viability increase [3] 0.11% | viability [4] 105% | viability [5] 98.8% | inhibition [6] 0.105% | RAM network inhibition [7] 3.45%
